Assay type in all cases: cell-based
Experiment [1] can be described thus: Cytotoxicity against human K562/A02 cells assessed as cell viability after 48 hrs by MTT assay. The note with it: K562/A02, 48 h. Put shortly:
(§1)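 K562 and ADM-resistant, P-gp-overexpressing K562/A02 cells seeded at 1~2×10^4 per well, grown 24 h, then given graded compound doses in medium. Exposure 48 h, 37 °C, 5% CO2. MTT added for a further 4 h, absorbance read at 570 nm. IC50 taken from dose–response curves. Each experiment run three times.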

In experiment [2] the test system is K562/A02. As to the kind of experiment: Reversal of P-gp-mediated resistance to adriamycin in human K562/A02 cells assessed as reduction in adriamycin IC50 at 5 uM after 48 hrs by MTT assay relative to control. Put shortly:
(§2)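 K562/A02 cells in RPMI 1640 with 10% FBS, seeded and grown 24 h. Cells given a series of ADM concentrations with or without modulator at 5 μM for 48 h at 37 °C. MTT added for 4 h, A570 read. ADM IC50 from dose–response curves. RF = IC50 without modulator / IC50 with modulator. Triplicates, three independent repeats.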
Background: Formazan colour is commonly taken as a measure of viable cells.

Experiment [3] deals with K562. Nature of the experiment: Cytotoxicity against human K562 cells assessed as cell viability after 48 hrs by MTT assay. The conditions noted are these: K562, 48 h. Put shortly: as §1
For experiment [4], the system named is K562/A02. As to the kind of experiment: Reversal of P-gp-mediated resistance to adriamycin in human K562/A02 cells assessed as reduction in adriamycin IC50 at 0.625 uM after 48 hrs by MTT assay relative to control. Put shortly:
(§3)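 K562/A02 cells in RPMI 1640 with 10% FBS, grown 24 h. Cells exposed 48 h at 37 °C to graded ADM concentrations, with or without modulator at 0.078–2.5 μM. MTT added for 4 h, A570 read. Reversal fold = ADM IC50 without modulator / ADM IC50 with modulator. Three independent experiments, mean±SEM.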

Experiment [5] has as its system K562/A02. As to the kind of experiment: Inhibition of P-gp-mediated adriamycin efflux in human K562/A02 cells assessed as intracellular adriamycin accumulation at 5 uM preincubated for 60 mins followed by adriamycin addition measured after 90 mins by flow cytometry. Put shortly: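 K562/A02 cells (ADM-induced, P-gp-overexpressing) seeded at 1.5×10^5/well; modulator or 0.1% DMSO vehicle pre-incubated 60 min, then 20 μM ADM added for 90 min; cells washed three times with PBS at 4°C; retained intracellular ADM read as mean fluorescence intensity by flow cytometry; means±SD of two independent experiments.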
(In flow cytometry, cells or beads pass a laser one at a time.)

The test system of experiment [6] is K562/A02. As to the kind of experiment: Inhibition of P-gp-mediated adriamycin efflux in human K562/A02 cells assessed as increase in intracellular accumulation of adriamycin preincubated for 60 mins followed by adriamycin addition measured after 90 mins by flow cytometry. Put shortly:
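K562/A02 cells seeded at 1.5×10^5 per well. Modulator (0.5, 2.5 or 5 μM) or 0.1% DMSO vehicle pre-incubated 60 min. ADM 20 μM then added for 90 min. Cells washed three times in PBS at 4 °C. Retained ADM read as mean fluorescence intensity by flow cytometry. Means±SD of two independent experiments.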

Experiment [7] deals with K562/A02. As to the kind of experiment: Reversal of P-gp-mediated resistance to adriamycin in human K562/A02 cells assessed as reduction in adriamycin IC50 at 0.156 uM after 48 hrs by MTT assay relative to control. Put shortly: as §3
For experiment [8], the system named is K562/A02. Nature of the experiment: Reversal of P-gp-mediated resistance to adriamycin in human K562/A02 cells assessed as reduction in adriamycin IC50 at 0.31 uM after 48 hrs by MTT assay relative to control. Put shortly: as §3
The subject of experiment [9] is K562/A02. As to the kind of experiment: Potency index, ratio of verapamil to compound for inhibition of P-gp-mediated adriamycin efflux in human K562/A02 cells assessed as intracellular adriamycin accumulation at 5 uM.
The test system of experiment [10] is K562/A02. As to the kind of experiment: Reversal of P-gp-mediated resistance to adriamycin in human K562/A02 cells assessed as reduction in adriamycin IC50 at 0.078 uM after 48 hrs by MTT assay relative to control. Put shortly: as §3
Experiment [11] concerns K562/A02. Nature of the experiment: Reversal of P-gp-mediated resistance to adriamycin in human K562/A02 cells assessed as reduction in adriamycin IC50 at 2.5 uM after 48 hrs by MTT assay relative to control. Put shortly:
as §3

Experiment [12] concerns K562/A02. As to the kind of experiment: Reversal of P-gp-mediated resistance to adriamycin in human K562/A02 cells assessed as reduction in adriamycin IC50 at 1.25 uM after 48 hrs by MTT assay relative to control. Put shortly: as §3
Experiment [13] relates to K562/A02. Nature of the experiment: (§4) Reversal of P-gp-mediated resistance to adriamycin in human K562/A02 cells assessed as reduction in adriamycin IC50 after 48 hrs by MTT assay. Put shortly: as §2
Experiment [14] in a line: as §4. The conditions noted are these: K562/A02, 48 h. Put shortly: as §2

Where a name gives a salt, the structure may show the parent alone.

As usually defined, the IC50 is the midpoint of a concentration-inhibition curve. The term EC50 denotes the concentration giving half of the maximal effect.

For `COc1cc2c(cc1OC)CN(CCc1ccc(-n3cc(COc4ccccc4[N+](=O)[O-])nn3)cc1)CC2`, the IC50 is greater than 100 µM in experiment [1] and 48.8 µM in experiment [3]. Also, in experiment [2], the fold change (FC) was 7.4.

For the compound `COc1cc2c(cc1OC)CN(CCc1ccc(-n3cc(COc4ccc(C)cc4)nn3)cc1)CC2`, the IC50 in experiment [1] and in experiment [3] was greater than 100 µM throughout. The fold change (FC) in [2] amounted to 5.8.

With `COc1cc2c(cc1OC)CN(CCn1cc(COc3ccc(C(C)C)cc3)nn1)CC2`, the IC50 in experiment [1] and in [3] was greater than 100 µM each time. Moreover, in experiment [2], the fold change (FC) amounted to 7.7.

`COc1cc2c(cc1OC)CN(CCn1cc(COc3ccc(C)cc3)nn1)CC2`: the IC50 in [1] and in experiment [3] was greater than 100 µM each time. Further, the fold change (FC) in [2] was 6.2.

Turning to `COc1cc2c(cc1OC)CN(CCn1cc(COc3ccccc3C(C)(C)C)nn1)CC2`, the half-inhibitory concentration (IC50) in experiment [1] and in experiment [3] was greater than 100 µM each time. Moreover, the fold change (FC) in [2] is 9.6.

As for `COc1cc2c(cc1OC)CN(CCc1ccc(-n3cc(COc4ccc(C(C)(C)C)cc4)nn3)cc1)CC2`, the IC50 in [1] is greater than 100 µM; in [3] it was 21.1 µM. Moreover, in [2], the fold change (FC) came to 9.3.

In the case of `COc1cc2c(cc1OC)CN(CCn1cc(COc3cccc4ccccc34)nn1)CC2`, the IC50 in experiment [1] and in experiment [3] was greater than 100 µM throughout. Besides, the fold change (FC) in [2] was 5.7.

For the compound `CCc1ccc(OCc2cn(-c3ccc(CCN4CCc5cc(OC)c(OC)cc5C4)cc3)nn2)cc1`, the IC50 in [1] and in [3] was greater than 100 µM in each case. Besides, in experiment [2], the fold change (FC) was 9.1.

As for `COc1cc2c(cc1OC)CN(CCc1ccc(-n3cc(COc4cccc5ccccc45)nn3)cc1)CC2`, the IC50 in experiment [1] and in [3] was greater than 100 µM in each case. In addition, the fold change (FC) in experiment [2] was found to be 21.

For `COc1cc2c(cc1OC)CN(CCc1ccc(-n3cc(COc4ccc(OC(F)(F)F)cc4)nn3)cc1)CC2`, the IC50 was greater than 100 µM in experiment [1] and 37.4 µM in experiment [3]. In addition, the fold change (FC) in experiment [2] came out at 5.9.

On to `COc1cc2c(cc1OC)CN(CCn1cc(COc3ccc4ccccc4c3)nn1)CC2`, for which the IC50 in experiment [1] and in [3] was greater than 100 µM each time. The fold change (FC) in experiment [2] worked out at 3.6.

Consider `COc1cc2c(cc1OC)CN(CCn1cc(COc3ccc([N+](=O)[O-])cc3)nn1)CC2`, for which the IC50 in [1] and in [3] was greater than 100 µM each time. In experiment [2], the fold change (FC) stood at 3.1.

In the case of `CCc1ccc(OCc2cn(CCN3CCc4cc(OC)c(OC)cc4C3)nn2)cc1`, the IC50 in experiment [1] and in experiment [3] was greater than 100 µM throughout. In addition, the fold change (FC) in [2] came to 6.1.

In the case of `COc1cc2c(cc1OC)CN(CCn1cc(COc3ccc(C)cc3C)nn1)CC2`, the IC50 in [1] and in [3] was greater than 100 µM in each case. Also, the fold change (FC) in [2] amounted to 4.6.

Turning to `COc1cc2c(cc1OC)CN(CCc1ccc(-n3cc(COc4ccc(C(C)C)cc4)nn3)cc1)CC2`, the IC50 in experiment [1] and in experiment [3] was greater than 100 µM each time. Also, in [2], the fold change (FC) came out at 9.2.

`COc1cc2c(cc1OC)CN(CCc1ccc(-n3cc(COc4ccccc4)nn3)cc1)CC2`: the IC50 in experiment [1] and in experiment [3] was greater than 100 µM in each case. Further, the fold change (FC) in experiment [4] stood at 11.3; in experiment [2], 31.4; in experiment [7] it was 2.2; in experiment [8], 7.2; in experiment [10], 1.6; in experiment [11], 20.3. Further, the fold change (FC) in experiment [12] turned out to be 16.9. Besides, the Flu intensity in experiment [5] was found to be 1280. For the same compound, the inhibition entry in experiment [6] is “Dose-dependent effect”. Besides, the Ratio in [9] turned out to be 1.5. In addition, in [13], the Activity result was “Dose-dependent effect”. Besides, the EC50 in experiment [14] was 0.193 µM.

`COc1cc2c(cc1OC)CN(CCn1cc(COc3ccccc3OC)nn1)CC2`: the IC50 in experiment [1] and in experiment [3] was greater than 100 µM in each case. Besides, in experiment [2], the fold change (FC) worked out at 4.1.

For `COc1cc2c(cc1OC)CN(CCn1cc(COc3ccc(C(C)(C)C)cc3)nn1)CC2`, the IC50 in experiment [1] and in experiment [3] was greater than 100 µM in each case. In experiment [2], the fold change (FC) was 20.4.

Consider `COc1cc2c(cc1OC)CN(CCc1ccc(-n3cc(COc4cccc5cccnc45)nn3)cc1)CC2`, for which the IC50 in [1] was greater than 100 µM; in experiment [3], 28 µM. The fold change (FC) in experiment [2] was 10.

As to `COc1cc2c(cc1OC)CN(CCc1ccc(-n3cc(COc4ccc5ccccc5c4)nn3)cc1)CC2`, the IC50 in experiment [1] and in [3] was greater than 100 µM in each case. Further, the fold change (FC) in [2] is 8.5.

Consider `COc1cc2c(cc1OC)CN(CCn1cc(COc3ccc(C)c(C)c3)nn1)CC2`, for which the IC50 in [1] and in experiment [3] was greater than 100 µM in each case. Moreover, the fold change (FC) in experiment [2] worked out at 9.1.

For `COc1cc2c(cc1OC)CN(CCc1ccc(-n3cc(COc4ccc([N+](=O)[O-])cc4)nn3)cc1)CC2`, the IC50 was greater than 100 µM in experiment [1] and 49.2 µM in experiment [3]. The fold change (FC) in [2] amounted to 5.4.

As for `COc1cc2c(cc1OC)CN(CCn1cc(COc3ccc(F)cc3)nn1)CC2`, the IC50 in experiment [1] and in [3] was greater than 100 µM in each case. Besides, the fold change (FC) in [2] was 2.7.

Consider `COc1ccc(OCc2cn(-c3ccc(CCN4CCc5cc(OC)c(OC)cc5C4)cc3)nn2)cc1`, for which the IC50 in experiment [1] and in experiment [3] was greater than 100 µM in each case. Also, the fold change (FC) in [2] came out at 3.5.

In the case of `COc1ccc(CCN(C)CCCC(C#N)(c2ccc(OC)c(OC)c2)C(C)C)cc1OC` (stereo unspecified), the IC50 in experiment [3] was 65.3 µM.

Regarding `COc1cccc2c1C(=O)c1c(O)c3c(c(O)c1C2=O)C[C@@](O)(C(=O)CO)C[C@@H]3O[C@H]1C[C@H](N)[C@H](O)[C@H](C)O1` [DOXORUBICIN HYDROCHLORIDE], the IC50 came to 38 µM in [1] and 6.23 µM in [3].

As for `COc1ccc(OCc2cn(CCN3CCc4cc(OC)c(OC)cc4C3)nn2)cc1`, the IC50 in [1] and in experiment [3] was greater than 100 µM each time. For the same compound, the fold change (FC) in [2] came to 3.4.

Turning to `COc1ccc(C(=O)Nc2ccccc2C(=O)Nc2ccc(CCN3CCc4cc(OC)c(OC)cc4C3)cc2)cc1OC`, the IC50 turned out to be 50.1 µM in experiment [1] and 19.6 µM in [3]. For the same compound, the fold change (FC) in experiment [2] was 30.4.

Consider `COc1cc2c(cc1OC)CN(CCc1ccc(-n3cc(COc4ccccc4NC(=O)c4ccccc4)nn3)cc1)CC2`, for which the IC50 in experiment [1] and in experiment [3] was greater than 100 µM each time. Further, the fold change (FC) in experiment [2] was found to be 23. For the same compound, in experiment [14], the EC50 was 0.484 µM.
